# ChEMBL document CHEMBL1152993, “Telithromycin and quinupristin-dalfopristin induce delayed death in Plasmodium falciparum” (Antimicrob Agents Chemother, 2008)
# The source made the active and inactive calls. The rule behind the calls is not given here.
# How the values were obtained:
# Plasmodium falciparum [1] = assay: Antiplasmodial activity against Plasmodium falciparum 3D7 as late trophozoite to early schizont arrest at IC50 after 48-120 hrs by giemsa stain; assay type: functional, organism-based
# How it was run: (§1)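 Synchronized 3D7 cultures exposed to drug at the 96-h IC50 over three life cycles, with 0.5% DMSO as untreated control. Giemsa smears were taken at 48, 72, 96 and 120 h, and developmental stages were counted at each time point.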
# Plasmodium falciparum [2] = assay: Antiplasmodial activity after 48 hrs against Plasmodium falciparum 3D7 as Malstat LDH activity; assay type: functional, organism-based; conditions: for IC50: 3D7, 48 h
# How it was run: (§2)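 Synchronized ring-stage 3D7 plated at 1% parasitemia. Drugs tested at 1 nM to 100 μM, dissolved in DMSO or water; 0.5% DMSO was the negative control. Cultures kept 48, 72, 96 or 120 h, with medium changed at day 3. Viability read by Malstat parasite lactate dehydrogenase activity. IC50 reported as mean ± SEM.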
# Plasmodium falciparum [3] = assay: Antiplasmodial activity against Plasmodium falciparum 3D7 as delayed first replication cycle at IC50 after 48-120 hrs by giemsa stain; assay type: functional; how it was run: as §1
# Plasmodium falciparum [4] = assay: Antiplasmodial activity after 120 hrs against Plasmodium falciparum 3D7 as Malstat LDH activity; assay type: functional, organism-based; conditions: for IC50: 3D7, 120 h; how it was run: as §2
# Plasmodium falciparum [5] = assay: Antiplasmodial activity against Plasmodium falciparum 3D7 as 2xnuclei schizont arrest at IC50 after 96 hrs by transmission electron microscopy; assay type: functional, organism-based
# How it was run: (§3)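 Cultures exposed to drug at the 96-h IC50 and collected after 96 h of treatment. Fixed in 1% glutaraldehyde and 4% paraformaldehyde in PBS, then processed for transmission electron microscopy to assess schizont stage and morphology. Untreated parasites served as comparison.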
# Plasmodium falciparum [6] = assay: Antiplasmodial activity after 72 hrs against Plasmodium falciparum 3D7 as Malstat LDH activity; assay type: functional, organism-based; conditions: for IC50: 3D7, 72 h; how it was run: as §2
# Plasmodium falciparum [7] = assay: Antiplasmodial activity as ED50 against parasite growth after 96 hrs for Plasmodium falciparum 3D7; assay type: functional, organism-based; conditions: 3D7, 96 h; how it was run: as §2
# Plasmodium falciparum [8] = assay: Antiplasmodial activity after 96 hrs against Plasmodium falciparum 3D7 as Malstat LDH activity; assay type: functional, organism-based; conditions: for IC50: 3D7, 96 h; how it was run: as §2
# Plasmodium falciparum [9] = assay: Antiplasmodial activity against Plasmodium falciparum 3D7 as delayed maturation in first replication and early second cycle arrest at IC50; assay type: functional, organism-based; how it was run: as §1
# [10] = Cmax in human at 12 mg/kg administered as single oral dose; assay type: ADME, organism-based; parameters: dose 12 mg/kg, route oral; conditions: in vivo
# Plasmodium falciparum [11] = assay: Antiplasmodial activity as ED50 against parasite growth after 48 hrs for Plasmodium falciparum 3D7; assay type: functional, organism-based; conditions: 3D7, 48 h; how it was run: as §2
# Plasmodium falciparum [12] = assay: Antiplasmodial activity against Plasmodium falciparum 3D7 as early schizont maturation arrest at IC50 after 48-120 hrs by giemsa stain; assay type: functional, organism-based; how it was run: as §1
# Plasmodium falciparum [13] = assay: Relative activity against Plasmodium falciparum 3D7 as IC50 ratio after 48 and 96 hrs; assay type: functional
# Plasmodium falciparum [14] = assay: Antiplasmodial activity against Plasmodium falciparum 3D7 assessed as multiple-nuclei schizont arrest at IC50 after 96 hrs by transmission electron microscopy; assay type: functional, organism-based; how it was run: as §3
IC50 (Plasmodium falciparum [2]) [nM],IC50 (Plasmodium falciparum [4]) [nM],IC50 (Plasmodium falciparum [6]) [nM],IC50 (Plasmodium falciparum [8]) [nM],Cmax [10] [ng/mL],Compound,Activity (Plasmodium falciparum [1]),Activity (Plasmodium falciparum [3]) [h],Activity (Plasmodium falciparum [5]),IC50 (Plasmodium falciparum [7]) [µg/mL],Activity (Plasmodium falciparum [9]),IC50 (Plasmodium falciparum [11]) [µg/mL],Activity (Plasmodium falciparum [12]),Ratio IC50 (Plasmodium falciparum [13]),Activity (Plasmodium falciparum [14]),Activity (Plasmodium falciparum [2]),Activity (Plasmodium falciparum [4]),Activity (Plasmodium falciparum [6]),Activity (Plasmodium falciparum [8])
8080,440,1040,280,1900,CC[C@H]1OC(=O)[C@H](C)C(=O)[C@H](C)[C@@H](O[C@@H]2O[C@H](C)C[C@H](N(C)C)[C@H]2O)[C@](C)(OC)C[C@@H](C)C(=O)[C@H](C)[C@H]2N(CCCCn3cnc(-c4cccnc4)c3)C(=O)O[C@]12C [TELITHROMYCIN],Active,5,Active,0.23,Active,6.56,–,–,–,–,–,–,–
5420,120,1490,720,–,C[C@H]1c2cccc(O)c2C(=O)C2=C(O)[C@]3(O)C(=O)C(C(N)=O)=C(O)[C@@H](N(C)C)[C@@H]3[C@@H](O)[C@@H]21.O [DOXYCYCLINE],–,–,–,–,–,–,Active,10,Active,–,–,–,–
–,–,–,–,–,CC(=O)NC[C@H]1CN(c2ccc(N3CCOCC3)c(F)c2)C(=O)O1,–,–,–,–,–,–,–,–,–,inactive,inactive,inactive,inactive
9040,410,4570,940,–,CC[C@H]1OC(=O)[C@H](C)[C@@H](O[C@H]2C[C@@](C)(OC)[C@@H](O)[C@H](C)O2)[C@H](C)[C@@H](O[C@@H]2O[C@H](C)C[C@H](N(C)C)[C@H]2O)[C@](C)(O)C[C@@H](C)CN(C)[C@H](C)[C@@H](O)[C@]1(C)O [AZITHROMYCIN],–,–,–,–,–,–,Active,10,Active,–,–,–,–
